Only some compounds are listed: those with a hit (about 5.1% of all), similar ones and a draw of the others.
STAT1 activator = increases IFN-gamma driven STAT1 reporter signal | activation (% of control), % at 5.5 µM | AID 932 | actives 2.6% (n = 200,000) | NIH 3T3 STAT1-luciferase reporter, luminescence; 100% = IFN-gamma alone, no compound;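 active means activation above the screen-wide mean activation plus 3 SD, cut at about 130% in these data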;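 further: raw ratio to IFN-gamma control signal so 100% means no change and 0% no light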
APP 5'UTR act = activates APP 5'UTR luciferase reporter | activation, % at 2 µM | SH-SY5Y APP 5'UTR luciferase reporter, luminescence; zero percent = DMSO vehicle wells | actives 1% (n = 190,000);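 active means activation above a set limit, based on mean plus 3 SD of controls, cut at about 140% in these data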
NF-kB expr up = compounds increasing NF-kB expression in human neuronal cells. NF-kB reporter expression; hits give high values. fold change at 12.5 µM. actives 1.6% (n = 190,000). AID 1239; in the data active means fold change above about 3.3
STAT1 inh = STAT1 signaling inhibition; inhibition, % at 5.5 µM; NIH 3T3 STAT1-luciferase reporter, IFN-gamma, luminescence; actives 0.35% (n = 200,000);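 active means inhibition above a set limit, the mean inhibition across all tested compounds plus 3 SD, cut at about 34% in these data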;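 further: 0% = IFN-gamma with DMSO and 100% = IFN-gamma with 300 µM nifuroxazide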
STAT3 act = STAT3 signaling activation; U3A cells, IL-6 STAT3-luciferase reporter, luminescence; 100% = signal with IL-6 EC80 alone; activation (% of control), % at 5.6 µM; actives 0.91% (n = 190,000); AID 871;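 active means activation above the screen-wide mean of compound activation plus 3 SD, cut at about 130% in these data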;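 further: 0% = background luminescence of wells with medium and substrate only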
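Test system: Human STAT1-deficient U3A cells with stable STAT3-luciferase reporter | Also added: Interleukin-6, 33 ng/mL | Timing: Compound pre-incubation 1 h before IL-6, then 6 h stimulation at 37 °C | Technique: Luciferase reporter luminescence | Read-out: Percent of IL-6-only median luminescence | Benchmarks: IL-6-only wells as 100% reference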
STAT3 inh = STAT3 signaling inhibition. U3A cells, IL-6 STAT3-luciferase reporter, luminescence; host cell line lacks STAT1. actives 0.89% (n = 190,000). inhibition, % at 5.5 µM. AID 862;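 active means inhibition above the mean inhibition across all screened compounds plus 3 SD, cut at about 44% in these data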;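 further: 0% = DMSO only wells and 100% = 100 µM nifuroxazide control wells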
Starred values were filed as active, the others as inactive; . = not tested or not shown.

SMILES	STAT1 activator	APP 5'UTR act	NF-kB expr up	STAT1 inh	STAT3 act	STAT3 inh
CCN(Cc1cc(=O)n2ccsc2n1)Cc1nc2ccccc2c(=O)[nH]1	97.3	-3.9	1.15	-0.3	106.5	-3.0
Fc1ccc(OCc2nc3ccccc3s2)cc1	136.3*	269.2*	5.15*	-41.8	101.1	9.3
Cc1cnc(Nc2nc3ccccc3o2)nc1C(=O)Nc1cccc(C(F)(F)F)c1	101.7	-5.0	1.17	-1.9	98.3	2.5
C=CCNC(=O)c1ccccc1NC(=O)c1ccc(Cl)c(S(=O)(=O)Nc2ccccc2)c1	91.9	14.2	0.61	9.1	90.6	16.4
CCOC(=O)/C(C#N)=C/c1cn(CCOc2ccc(OC)cc2)c2ccccc12	99.3	23.7	1.34	0.8	88.7	16.4
CC(=O)Nc1ccc(N=Nc2c(C)[nH]n(C(N)=S)c2=O)cc1	126.0	5.2	1.52	-27.4	103.4	4.6
CCOC(=O)N1CCN(C(=O)CSCC(=O)Nc2nc(-c3ccc(OC)cc3)cs2)CC1	96.6	22.2	1.14	3.7	87.7	17.5
CC(C)OC(=O)C1CC(C)(O)C(=O)C(C(=O)OC(C)C)C1c1ccc([N+](=O)[O-])cc1 (stereo not given)	92.0	9.6	0.97	7.6	96.2	6.0
CC(C)c1ccc(CCNC(=O)c2ccc([N+](=O)[O-])cc2)cc1	98.3	10.7	0.97	1.9	100.6	4.6
O=C(NCCc1ccc(Cl)cc1)c1n[nH]c2ccccc12	115.6	16.6	1.2	-18.4	88.6	20.6
Cc1occc1C(=O)NN=C1C2CC3CC(C2)CC1C3	149.6*	154.1*	2.49	-61.0	118.0	-18.2
COC(=O)c1ccc(OC(=O)c2ccccn2)cc1	104.2	-8.1	1.1	-3.9	102.0	4.1
CC1=NN(C(N)=S)C(=O)C1N=Nc1ccccc1 (stereo not given)	129.5*	11.6	1.72	-34.4	98.8	5.2
O=C1CCn2nc(-c3ccc(Cl)cc3)cc2N1	136.2*	63.6	2.73	-37.5	110.7	-12.9
O=C(Nc1ccc(OC(F)F)cc1)Nc1cccc(C(F)(F)F)c1	94.5	0.4	0.82	5.9	90.4	13.1
N#C/C(=C\c1ccc([N+](=O)[O-])cc1)c1ccccn1	131.8*	25.1	2.59	-35.5	83.0	22.0
Cc1ccc(NC(=O)CCCc2ccccc2)nc1	137.6*	72.7	1.16	-42.5	112.5	-6.2
Cn1cccc1C(=O)C(=O)Nc1cc(Cl)cc(Cl)c1	122.3	21.5	2.14	-25.0	107.3	-7.8
Cc1ccc2nc(-c3cccc(S(=O)(=O)N(C)C)c3)cn2c1	136.2*	69.2	2.43	-39.6	98.2	4.0
Cc1cccc(-n2c(C)cc(/C=N\NC(=O)c3ccco3)c2C)c1	145.2*	60.6	1.95	-51.5	105.8	-1.9
O=C(NCc1ccccc1)/C(=C/c1ccco1)NC(=O)c1ccco1	99.2	8.5	1.32	0.5	98.9	8.8
CN1CCN(C(N)=NC(=O)c2ccccc2)CC1	100.7	11.6	0.89	-0.8	101.9	0.5
CCCc1cc(C(=O)O)c2ccccc2n1	100.2	-5.7	1.13	-0.2	95.3	2.7
CC(C)c1ccc(NC(=S)NNC(=O)c2cccs2)cc1	144.3*	80.8	2.69	-49.9	99.8	7.2
Cc1cc(C(=O)CSc2nncs2)c(C)n1-c1c(C)n(C)n(-c2ccccc2)c1=O	107.1	-4.9	1.17	-7.8	96.5	12.8
SMILES	STAT1 activator	APP 5'UTR act	NF-kB expr up	STAT1 inh	STAT3 act	STAT3 inh
Fc1ccc(Nc2nc(-c3ccncc3)cs2)cc1	143.9*	105.9	1.25	-49.2	104.3	-3.2
Cc1nn(-c2nc3ccccc3[nH]2)c(=O)c2ccccc12	9.0	-74.1	0.29	97.2*	7.7	111.6*
COc1ccc(-c2cc3nc4n(c(=O)c3s2)CCC4)cc1	40.1	159.5*	1.07	65.1*	20.3	92.5*
COc1ccc(C(=O)N2CCc3ccccc32)cc1	113.7	33.2	1.95	-14.8	101.7	2.1
O=C(C[n+]1ccccc1)Nc1ccccc1Br	102.7	8.7	1.1	-4.1	95.7	8.6
CCN1CCN(c2ccc(NC(=O)c3cccc(F)c3)cc2Cl)CC1	135.7*	90.7	2.08	-40.6	111.8	-8.9
COc1ccccc1-c1cc(C(=O)Nc2cccnc2)no1	131.0*	-95.8	2.83	-33.9	111.5	-7.4
O=S(=O)(c1cccs1)N1CCN(Cc2nc3ccccc3s2)CC1	88.1	5.4	0.96	12.9	123.9	-23.8
Nn1c(=O)[nH]c2ccccc2c1=O	99.9	-2.4	1.12	-0.6	97.6	8.4
CC(C)Cc1cc(C(=O)Nc2ccc3c(c2)OCO3)no1	131.8*	48.7	2.69	-37.9	98.7	0.7
NC(=S)Nc1ccc2cn[nH]c2c1	103.0	32.5	1.14	-4.0	109.8	1.8
Cc1ccc(NC(=S)N(CCN(C)C)Cc2cc3cc(C)cc(C)c3[nH]c2=O)cc1	99.4	5.3	1.13	0.7	105.6	-8.0
O=C(Cc1ccsc1)Nc1ccc(S(=O)(=O)C(F)F)cc1	116.1	0.9	0.95	-20.4	107.3	-7.8
CCN(CC#CCC1(O)c2ccccc2-c2ccccc21)C(C)C	98.7	9.2	0.81	1.4	97.8	12.7
CC(C)NS(=O)(=O)c1ccc(CCC(=O)N2CCC(C(N)=O)CC2)cc1	105.4	14.2	1.58	-7.3	107.7	-7.4
CC(C)CNC(=O)c1cccc(NC(=O)CCc2ccccc2)c1	95.5	11.7	0.74	3.4	103.9	-0.1
CSCc1ccc(C(=O)NCc2ccc(C)cc2)cc1	105.7	-0.7	1.21	-6.0	108.4	-12.0
COc1ccccc1C/C(N)=N/OC(=O)COc1cccc(C)c1C	99.8	0.1	1.1	-2.7	102.0	2.4
CCCCNc1ccc2nsnc2c1[N+](=O)[O-]	107.0	-6.9	0.96	-7.8	99.1	3.3
COc1ccc2nc(NC(=O)C3COc4ccccc4O3)sc2c1 (stereo not given)	110.8	131.5	3.43*	-11.9	75.2	35.1
COc1ccc(C2=NC(=O)/C(=C\c3cc(OC)c(OC)c(OC)c3)O2)cc1	89.5	-11.5	1.1	10.8	101.8	-0.9
COc1ccc(C(=O)Nn2c(SCc3cccc([N+](=O)[O-])c3)nc3ccccc3c2=O)cc1	143.6*	94.2	0.86	-48.8	96.2	7.1
CCc1c(C)sc(NC(=O)C2CC2c2ccccc2)c1C(N)=O (stereo not given)	107.1	3.7	1.49	-7.7	134.1*	-33.2
O=[N+]([O-])c1cccnc1N/N=C/c1ccccc1O	130.0*	-8.3	1.84	-34.0	93.2	9.4
O=C(O)C1=C[C@H](C2CC2)C[C@H](OCCCCO)O1	96.2	-8.0	1.17	5.6	.	.
CCn1cc([N+](=O)[O-])c(C(=O)Nc2nc3ccc(OC)cc3s2)n1	102.6	90.5	2.09	-4.7	89.9	20.9
